According to ChEMBL document CHEMBL3232832, “Derivatives of dibenzothiophene for positron emission tomography imaging of α7-nicotinic acetylcholine receptors” (J Med Chem, 2013):

Assays:
Hippocampus [1] = test: Drug uptake in CD-1 mouse hippocampus at 70 uCi, iv administered 10 mins post ondansetron challenge measured after 90 mins; assay type: ADME, organism-based; conditions: in vivo, 1.5 h
How it was run: (§1)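 Male CD-1 mice, n=3. Drug at 2 mg/kg s.c. in saline:DMSO 5:1, with vehicle controls. [18F] radiotracer (70 µCi, SA ~14000 mCi/µmol) given i.v. 10 min later. Regions harvested 90 min after tracer, gamma counted, expressed as %ID/g. Compared by single-factor ANOVA.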

Cerebellum [2] = test: Drug uptake in CD-1 mouse cerebellum at 70 uCi, iv administered 10 mins post SCH23390 challenge measured after 90 mins; assay type: ADME, organism-based; conditions: in vivo, 1.5 h; how it was run: as §1
[3] = Drug uptake in CD-1 mouse superior and inferior colliculus at 70 uCi, iv administered 10 mins post ondansetron challenge measured after 90 mins; assay type: ADME, organism-based; conditions: in vivo, 1.5 h
How it was run: (§2)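 Male CD-1 mice (25–30 g). […] Brains removed 90 min later and dissected on ice. Regions weighed and gamma-counted against injectate standards. Result as %ID/g, mean ± SD, n=3; ANOVA versus controls.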

Cerebellum [4] = test: Drug uptake in CD-1 mouse cerebellum at 0.07 mCi, iv after 90 mins in presence of 7-(1,4-Diazabicyclo[3.2.2]nonan-4-yl)-2-fluorodibenzo[b,d]-thiophene 5,5-Dioxide; assay type: ADME, organism-based; conditions: in vivo, 1.5 h
How it was run: (§3)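 Male CD-1 mice, n=3. [18F] radiotracer (70 µCi, 0.2 mL) given i.v. together with unlabeled blocker in saline pH 5.5. Brain regions dissected at 90 min, gamma counted, expressed as %ID/g.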

[5] = Drug uptake in CD-1 mouse superior and inferior colliculus at 0.07 mCi, iv after 90 mins co-administered with SSR180711; assay type: ADME, organism-based; conditions: in vivo, 1.5 h
How it was run: (§4)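 Male CD-1 mice. [18F]tracer (0.07 mCi, SA 7900 mCi/µmol, 0.2 mL) co-injected i.v. with blocker at 0 (vehicle), 0.02, 0.2, 1 or 3 mg/kg. Blocker dissolved in saline:alcohol 9:1, pH 5.5. Brain regions harvested at 90 min and gamma-counted. %ID/g, mean ± SD, n=3 per dose; ANOVA versus controls.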

Brain [6] = test: Drug uptake in CD-1 mouse other brain region at 70 uCi, iv administered 10 mins post spiperone challenge measured after 90 mins; assay type: ADME, organism-based; conditions: in vivo, 1.5 h; how it was run: as §2
Hippocampus [7] = test: Drug uptake in CD-1 mouse hippocampus at 70 uCi, iv administered 10 mins post naltrindole challenge measured after 90 mins; assay type: ADME, organism-based; conditions: in vivo, 1.5 h; how it was run: as §1
Hippocampus [8] = test: Drug uptake in CD-1 mouse hippocampus at 70 uCi, iv followed by compound washout by gamma-counting analysis; assay type: ADME, organism-based; conditions: in vivo
How it was run: (§5)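 Male CD-1 mice (25–30 g), three per time point. [18F] radiotracer (70 µCi, SA 8000–12000 mCi/µmol, in 0.2 mL saline) given by tail vein. Killed at several times up to 90 min. Dissected regions weighed and gamma counted against injectate standards, giving %ID/g.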

Cerebellum [9] = test: Drug uptake in CD-1 mouse cerebellum at 70 uCi, iv administered 10 mins post spiperone challenge measured after 90 mins; assay type: ADME, organism-based; conditions: in vivo, 1.5 h; how it was run: as §1
Nucleic Acid = test: Ratio of drug uptake from hippocampus to cerebellum in CD-1 mouse after 90 mins; assay type: ADME, nucleic-acid assay; conditions: 1.5 h
Hippocampus [10] = test: Drug uptake in CD-1 mouse hippocampus at 70 uCi, iv administered 10 mins post SSR180711 challenge measured after 90 mins; assay type: ADME, organism-based; conditions: in vivo, 1.5 h
Mus musculus [11] = test: Toxicity in CD-1 mouse assessed as change in behavioral activity at 0.07 mCi, iv after 90 mins in presence of 3-(1,4-Diazabicyclo[3.2.2]nonan-4-yl)-6-fluorodibenzo[b,d]thiophene 5,5-Dioxide; assay type: organism-based; conditions: in vivo, 1.5 h
How it was run: (§6)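 CD-1 mice observed for behavioral and locomotor changes during self-blockade studies. [18F]tracer (0.07 mCi, i.v.) was co-injected with the non-radioactive ligand at 0.3 or 0.2 mg/kg i.v., dissolved in saline at pH 5.5. Brains were harvested at 90 min.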

Brain [12] = test: Drug uptake in CD-1 mouse other brain regions at 70 uCi, iv after 90 mins in presence of nicotine; assay type: ADME, organism-based; conditions: in vivo, 1.5 h
Cerebellum [13] = test: Drug uptake in CD-1 mouse cerebellum at 70 uCi, iv after 90 mins in presence of cytisine; assay type: ADME, organism-based; conditions: in vivo, 1.5 h
How it was run: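 Male CD-1 mice, n=3. […] [18F] radiotracer (70 µCi, SA ~14000 mCi/µmol) given i.v. 5 min later. Regions harvested at 90 min, gamma counted, expressed as %ID/g.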

Cerebellum [14] = test: Drug uptake in CD-1 mouse cerebellum at 0.07 mCi, iv after 90 mins co-administered with 3 mg/kg SSR180711; assay type: ADME, organism-based; design: dose 3 mg/kg, route intravenous; conditions: in vivo, 1.5 h
How it was run: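 Male CD-1 mice (25–30 g), three per dose. Blocker in saline:ethanol 9:1 pH 5.5, given i.v. with [18F] radiotracer (70 µCi, SA 7900 mCi/µmol). Blocker doses 0, 0.02, 0.2, 1 and 3 mg/kg. Regions dissected 90 min later and gamma counted. Expressed as %ID/g, mean ± SD.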

Cerebellum [15] = test: Drug uptake in CD-1 mouse cerebellum at 0.07 mCi, iv after 90 mins in presence of 3-(1,4-Diazabicyclo[3.2.2]nonan-4-yl)-6-fluorodibenzo[b,d]thiophene 5,5-Dioxide; assay type: ADME, organism-based; conditions: in vivo, 1.5 h; how it was run: as §3
Striatum = test: Drug uptake in CD-1 mouse striatum at 0.07 mCi, iv after 90 mins co-administered with SSR180711; assay type: ADME, organism-based; conditions: in vivo, 1.5 h; how it was run: as §4
[16] = Drug uptake in CD-1 mouse superior and inferior colliculus at 70 uCi, iv after 90 mins in presence of nicotine; assay type: ADME, organism-based; conditions: in vivo, 1.5 h
Cerebellum [17] = test: Drug uptake in CD-1 mouse cerebellum at 70 uCi, iv administered 10 mins post ondansetron challenge measured after 90 mins; assay type: ADME, organism-based; conditions: in vivo, 1.5 h; how it was run: as §1
Hippocampus [18] = test: Drug uptake in CD-1 mouse hippocampus at 70 uCi, iv administered 10 mins post spiperone challenge measured after 90 mins; assay type: ADME, organism-based; conditions: in vivo, 1.5 h; how it was run: as §1
[19] = Drug uptake in CD-1 mouse superior and inferior colliculus at 70 uCi, iv administered 10 mins post naltrindole challenge measured after 90 mins; assay type: ADME, organism-based; conditions: in vivo, 1.5 h; how it was run: as §2
[20] = Drug uptake in CD-1 mouse superior and inferior colliculus at 70 uCi, iv administered 10 mins post SSR180711 challenge measured after 90 mins; assay type: ADME, organism-based; conditions: in vivo, 1.5 h
How it was run: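 Male CD-1 mice given the selective α7 partial agonist as positive control, 2 mg/kg s.c. in saline:DMSO 5:1 (0.1 mL), 10 min before i.v. [18F]tracer (70 µCi, ~14000 mCi/µmol, 0.2 mL). Controls received vehicle. Brain regions dissected at 90 min and gamma-counted. %ID/g, mean ± SD, n=3; ANOVA.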

Cerebellum [21] = test: Drug uptake in CD-1 mouse cerebellum at 70 uCi, iv followed by compound washout by gamma-counting analysis; assay type: ADME, organism-based; conditions: in vivo; how it was run: as §5
Mus musculus [22] = test: Toxicity in CD-1 mouse assessed as change in locomotor activity at 0.07 mCi, iv after 90 mins in presence of 3-(1,4-Diazabicyclo[3.2.2]nonan-4-yl)-6-fluorodibenzo[b,d]thiophene 5,5-Dioxide; assay type: organism-based; conditions: in vivo, 1.5 h; how it was run: as §6
Thalamus = test: Drug uptake in CD-1 mouse thalamus at 70 uCi, iv followed by compound washout by gamma-counting analysis; assay type: ADME, organism-based; conditions: in vivo
How it was run: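 Male CD-1 mice (25–30 g) given [18F]radioligand i.v. into a lateral tail vein (70 µCi, 8000–12000 mCi/µmol, in 0.2 mL saline). Killed by cervical dislocation at various times, three per time point. Brains dissected on ice; regions weighed and gamma-counted with injectate standards. Result as %ID/g.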

Cortex = test: Drug uptake in CD-1 mouse cortex at 70 uCi, iv administered 10 mins post naltrindole challenge measured after 90 mins; assay type: ADME, organism-based; conditions: in vivo, 1.5 h; how it was run: as §1

O=S1(=O)c2cc(N3CCN4CCC3CC4)ccc2-c2cccc([18F])c21
Drug uptake (Hippocampus [1]): Active
Drug uptake (Cerebellum [2]): Active
Drug uptake [3]: Active
Drug uptake (Cerebellum [4]): Active
Drug uptake [5]: Not Active
Drug uptake (Brain [6]): Active
Drug uptake (Hippocampus [7]): Active
Drug uptake (Hippocampus [8]): Active
Drug uptake (Cerebellum [9]): Active
Ratio (Nucleic Acid): 5.5
Drug uptake (Hippocampus [10]): Not Active
Activity (Mus musculus [11]): Non-toxic
Drug uptake (Brain [12]): Not Active
Drug uptake (Cerebellum [13]): Not Active
Drug uptake (Cerebellum [14]): Not Active
Drug uptake (Cerebellum [15]): Active
Drug uptake (Striatum): Not Active
Drug uptake [16]: Not Active
Drug uptake (Cerebellum [17]): Active
Drug uptake (Hippocampus [18]): Active
Drug uptake [19]: Active
Drug uptake [20]: Not Active
Drug uptake (Cerebellum [21]): Active
Activity (Mus musculus [22]): Non-toxic
Drug uptake (Thalamus): Active
Drug uptake (Cortex): Active
